Laboratory results reported in paper PMC3310921 (Bioorganic & medicinal chemistry, 2010).
Values joined by “and” are separate entries in the source; they are usually repeats but may differ in a detail not shown here. Equal values may be shown once. “Also recorded” adds a separate entry of the source. Read-outs that look alike come from different tables or passages of the source.

Key:
[1] = test system: mice; experiment: Murine toxicity study; format: in vivo; conditions: for Neurotoxicity in mice (in words): 30, 100 and 300 mg/kg intraperitoneally, examined after 0.5 and 4 h
[2] = Cytotoxicity, average of the three normal cells; format: cell-based; conditions: human, HGF, HPC and HPLF normal cells (average of the three)
Method in brief: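 Human HGF gingival fibroblasts, HPC pulp cells and HPLF periodontal ligament fibroblasts were exposed to graded concentrations for 24 h, up to a maximum of 400 μM. CC50 is the concentration cutting viable cell number by 50%. It was read from dose–response curves from duplicate determinations, then averaged over the three normal cell types.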

[3] = test system: HSC-2 cells; experiment: Internucleosomal DNA fragmentation in HSC-2 cells; format: cell-based, human; conditions: 6 h incubation
Method in brief: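 After 6 h exposure of HSC-2 cells (HL-60 in parallel), cellular DNA was examined for internucleosomal laddering against a DNA molecular-weight marker.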

[4] = test system: caspase-3 in HL-60 cells; experiment: Caspase-3 activation in HL-60 cells; format: cell-based, human; conditions: 5 h incubation
[5] = test system: caspase-3 in HSC-2 cells; experiment: Caspase-3 activation in HSC-2 cells; format: cell-based, human; conditions: 5 h incubation
Method in brief: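 HSC-2 cells, with HL-60 run in parallel, were exposed to the test compound for 5 h, then assayed for caspase-3 activation. The reference was UV irradiation at 6 J/m²/min for 1 min, followed by 3 h incubation. Values are from n = 3.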

[6] = test system: HL-60 cells; experiment: Internucleosomal DNA fragmentation in HL-60 cells; format: cell-based, human; conditions: 6 h incubation
[7] = test system: mice; conditions: recorded previously ref 25, cited from earlier work; for Neurotoxicity in mice (in words): 30, 100 and 300 mg/kg intraperitoneally, 0.5 and 4 h
[8] = test system: HSC-2 squamous cell carcinoma cells; conditions: read-out: CC50 HSC-2, human malignant cells, cited from earlier work
[9] = test system: HPC pulp cells; conditions: read-out: CC50 HPC; human normal cells; reported previously ref 26; cited from earlier work
[10] = test system: HL-60 promyelocytic leukemia cells; conditions: read-out: CC50 HL-60, human malignant cells, cited from earlier work
[11] = test system: HPLF periodontal ligament fibroblasts; conditions: read-out: CC50 HPLF; human normal cells; reported previously ref 26; cited from earlier work
[12] = test system: HGF gingival fibroblasts; conditions: read-out: CC50 HGF; human normal cells; reported previously ref 26; cited from earlier work
[13] = test system: HSC-4 squamous cell carcinoma cells; conditions: read-out: CC50 HSC-4; human malignant cells; reported previously ref 27; cited from earlier work
[14] = test system: mice; conditions: cited from earlier work
[15] = 100 mg/kg intraperitoneally, 0.5 h
[16] = 300 mg/kg intraperitoneally, 0.5 h

In the case of `CN(C)c1ccc(/C=C2\CCC/C(=C\c3cccc([N+](=O)[O-])c3)C2=O)cc1` [Compound 2d], the “Number of animals demonstrating neurological deficit/number of treated mice” value [1, 15] is reported as 1/8 and the “Number of animals demonstrating neurological deficit/number of treated mice” value [1, 16] is reported as 1/4.

In the case of `O=C1/C(=C/c2ccccc2)CCC/C1=C\c1ccc([N+](=O)[O-])cc1` [Compound 3a], the CC50 at 24 h [2] is reported as 259 µM and the “Neurotoxicity in mice (in words)” value [1] is reported as “did not display any neurotoxic symptoms”.

With `O=C1/C(=C/c2ccc(Cl)cc2)CCC/C1=C\c1ccccc1[N+](=O)[O-]` [Compound 1c] the “Induction of internucleosomal DNA fragmentation” value [3] was “no evidence”, the “Number of animals demonstrating neurological deficit/number of treated mice” value ([1]; 300 mg/kg intraperitoneally, 4 h) was “half or more” and the “Activation of caspase-3” value [4] was “concentration-dependent activation of caspase-3”. For the same compound, the “Activation of caspase-3” value [5] was “no evidence” and the “Induction of internucleosomal DNA fragmentation” value [6] was “induced the internucleosomal DNA fragmentation”.

With `O=C1CCCC/C1=C\c1ccccc1[N+](=O)[O-]` [Compound 4a] the CC50 at 24 h [2] was 146 µM, the “Number of animals demonstrating neurological deficit/number of treated mice” value [1, 16] was 1/4 and the “Neurotoxicity in mice (in words)” value [1] was “Marginal neurotoxicity”.

In the case of `COc1cc(/C=C2\CCC/C(=C\c3ccc([N+](=O)[O-])cc3)C2=O)cc(OC)c1OC` [Compound 3g], the “Number of animals demonstrating neurological deficit/number of treated mice” value [7, 15] is listed as 2/8 and the “Neurotoxicity in mice (in words)” value [7] is listed as “Marginal neurotoxicity”.

For `COc1cc(OC)c(OC)cc1/C=C1\CCC/C(=C\c2ccc([N+](=O)[O-])cc2)C1=O` [Compound 5b, 6-(4-Nitrobenzylidene)-2-(2,4,5-trimethoxybenzylidene) cyclohexanone], the “Number of animals demonstrating neurological deficit/number of treated mice” value [1, 15] was 1/8, the “Number of animals demonstrating neurological deficit/number of treated mice” value [1, 16] was 1/4 and the “Neurotoxicity in mice (in words)” value [1] was “Marginal neurotoxicity”.

In the case of `O=C1/C(=C/c2ccc(F)cc2)CCC/C1=C\c1ccc([N+](=O)[O-])cc1` [Compound 3b], the CC50 at 24 h [2] is reported as over 375 µM, the “Number of animals demonstrating neurological deficit/number of treated mice” value [1, 15] is reported as 1/8 and the “Neurotoxicity in mice (in words)” value [1] is reported as “Marginal neurotoxicity”.

In the case of `O=C1CCCC/C1=C\c1cccc([N+](=O)[O-])c1` [Compound 4b], the CC50 at 24 h [2] is reported as 60 µM and the “Number of animals demonstrating neurological deficit/number of treated mice” value [1, 16] is reported as 1/4.

In the case of `Cc1ccc(/C=C2\CCC/C(=C\c3ccc([N+](=O)[O-])cc3)C2=O)cc1` [Compound 3e], the CC50 at 24 h [2] is reported as over 280 µM and the “Number of animals demonstrating neurological deficit/number of treated mice” value [1, 16] is reported as “half or more and 3/4”.

In the case of `COc1ccc(/C=C2\CCC/C(=C\c3ccc([N+](=O)[O-])cc3)C2=O)c(OC)c1OC` [Compound 5a, 6-(4-Nitrobenzylidene)-2-(2,3,4-trimethoxybenzylidene) cyclohexanone], the “Neurotoxicity in mice (in words)” value [1] is reported as “did not display any neurotoxic symptoms”.

In the case of `COc1ccc(/C=C2\CCC/C(=C\c3ccc([N+](=O)[O-])cc3)C2=O)cc1` [Compound 3f], the CC50 ([8]; reported previously ref 26) is listed as over 400 µM, the CC50 [9] is listed as over 400 µM and the CC50 ([10]; reported previously ref 26) is listed as over 400 µM. For the same compound, the CC50 [11] was over 400 µM and the CC50 [12] was over 400 µM.

In the case of `O=C1/C(=C/c2ccccc2)CCC/C1=C\c1cccc([N+](=O)[O-])c1` [Compound 2a], the CC50 at 24 h [2] is reported as 19 µM, the “Number of animals demonstrating neurological deficit/number of treated mice” value [1, 15] is reported as 2/8 and the “Number of animals demonstrating neurological deficit/number of treated mice” value [1, 16] is reported as “half or more and 2/4”. The “Neurotoxicity in mice (in words)” value [1] was “Marginal neurotoxicity”.

For `O=C1/C(=C/c2ccc(Cl)cc2)CCC/C1=C\c1cccc([N+](=O)[O-])c1` [Compound 2c], the CC50 at 24 h [2] was 32 µM.

In the case of `O=C1/C(=C/c2ccc(Cl)cc2)CCC/C1=C\c1ccc([N+](=O)[O-])cc1` [Compound 3c], the “Neurotoxicity in mice (in words)” value [7] is listed as “did not display any neurotoxic symptoms; also recorded: no neurotoxicity”.

Compound `O=C1/C(=C/c2ccc(F)cc2)CCC/C1=C\c1ccccc1[N+](=O)[O-]` [Compound 1b] has a CC50 at 24 h [2] of 53 µM.

`COc1cc(/C=C2\CCC/C(=C\c3cccc([N+](=O)[O-])c3)C2=O)cc(OC)c1OC` [Compound 2g] gave a CC50 at 24 h [2] of over 379 µM.

`COc1cc(/C=C2\CCC/C(=C\c3ccccc3[N+](=O)[O-])C2=O)cc(OC)c1OC` [Compound 1g] showed a CC50 at 24 h [2] of 53 µM.

With `CN(C)c1ccc(/C=C2\CCC/C(=C\c3ccc([N+](=O)[O-])cc3)C2=O)cc1` [Compound 3d] the “Number of animals demonstrating neurological deficit/number of treated mice” value [1, 15] was 2/8.

For `Cc1ccc(/C=C2\CCC/C(=C\c3cccc([N+](=O)[O-])c3)C2=O)cc1` [Compound 2e], the CC50 at 24 h [2] was over 331 µM and the “Neurotoxicity in mice (in words)” value [1] was “did not display any neurotoxic symptoms”.

In the case of `N[C@@H](Cc1ccc(N(CCCl)CCCl)cc1)C(=O)O` [Melphalan, reference compound], the CC50 ([8]; reported previously ref 27) is listed as 35 µM, the CC50 ([10]; reported previously ref 27) is listed as 6 µM and the CC50 [13] is listed as 81 µM. For the same compound, the LD50 [14] was 4.0 mg/kg.

In the case of `O=C1/C(=C/c2ccccc2)CCC/C1=C\c1ccccc1[N+](=O)[O-]` [Compound 1a], the CC50 at 24 h [2] is reported as 45 µM and the “Neurotoxicity in mice (in words)” value [1] is reported as “did not display any neurotoxic symptoms”.

For `O=C1/C(=C/c2ccc(F)cc2)CCC/C1=C\c1cccc([N+](=O)[O-])c1` [Compound 2b], the CC50 at 24 h [2] was 39 µM and the “Number of animals demonstrating neurological deficit/number of treated mice” value [1, 15] was 1/8.

Work on `COc1ccc(/C=C2\CCC/C(=C\c3ccccc3[N+](=O)[O-])C2=O)cc1` [Compound 1f] yielded a CC50 at 24 h [2] of over 395 µM.

For `COc1ccc(/C=C2\CCC/C(=C\c3cccc([N+](=O)[O-])c3)C2=O)cc1` [Compound 2f], the CC50 at 24 h [2] was over 262 µM, the “Number of animals demonstrating neurological deficit/number of treated mice” value ([1]; 30 mg/kg intraperitoneally, 0.5 h) was 1/4 and the “Neurotoxicity in mice (in words)” value [1] was “Marginal neurotoxicity”.
